Source: ChEMBL document CHEMBL2150909, “Imidazo[1,2-a]pyridines: orally active positive allosteric modulators of the metabotropic glutamate 2 receptor” (J Med Chem, 2012)
Active and inactive are the calls of the source. The calls are words filed in the database; no cut-off is given here.

How the values were obtained:
[1] = target: Metabotropic glutamate receptor 8 (Homo sapiens) (UniProt O00222); assay: Antagonist activity at human mGlu 8 expressed in HEK293 cells at 10 uM by Ca+2 assay; assay type: functional, cell-based
Outline: (§1)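 Ca2+ assays on human mGlu1, mGlu3, mGlu5, mGlu7 or mGlu8 receptors, each expressed in HEK293 cells; compound tested at 10 μM for agonist and antagonist activity.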

[2] = Plasma concentration in Sprague-Dawley rat at 10 mg/kg, sc after 1 hr; assay type: ADME, organism-based; design: dose 10 mg/kg, route subcutaneous
Outline: (§2)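 Male Sprague−Dawley rats given 10 mg/kg subcutaneously, vehicle 20% HP-β-CD at pH 4. Plasma (ng/mL) and brain (ng/g) drug levels determined at the listed post-dose time; B/P ratio derived from them. Values are geometric means of at least two runs ± SEM.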

[3] = Ratio of drug level in brain to plasma of Sprague-Dawley rat at 10 mg/kg, sc after 2 hrs; assay type: ADME, organism-based; design: dose 10 mg/kg, route subcutaneous; settings: read-out: BPR; outline: as §2
[4] = target: Metabotropic glutamate receptor 3 (Homo sapiens) (UniProt Q14832); assay: Antagonist activity at human mGlu 3 expressed in HEK293 cells at 10 uM by Ca+2 assay; assay type: functional, cell-based; outline: as §1
[5] = target: Metabotropic glutamate receptor 3 (Homo sapiens) (UniProt Q14832); assay: Agonist activity at human mGlu 3 expressed in HEK293 cells at 10 uM by Ca+2 assay; assay type: functional, cell-based; outline: as §1
[6] = target: T1, Metabotropic glutamate receptor 2 (Homo sapiens, UniProt Q14416); assay: Agonist activity at human mGlu 2 expressed in CHO cells assessed as [35S]GTPgammaS binding by liquid scintillation analysis; assay type: functional, cell-based
Outline: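 Membranes from butyrate-stimulated (5 mM, 24 h) CHO cells expressing human mGlu2. Preincubated 30 min at 30 °C in HEPES pH 7.4 with NaCl, MgCl2, 50 μM GDP and saponin; modulator 0.3 nM–50 μM, no added glutamate. [35S]GTPγS 0.1 nM final, 30 min at 30 °C, filtered, scintillation counted. Nonspecific binding defined with cold GTP; 11 concentrations in duplicate, ≥3 curves.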

[7] = Drug uptake in Sprague-Dawley rat brain at 10 mg/kg, sc after 4 hrs; assay type: ADME, organism-based; design: dose 10 mg/kg, route subcutaneous; settings: read-out: Drug uptake
Outline: (§3)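 Brain exposure in male Sprague-Dawley rats after a 10 mg/kg subcutaneous dose, vehicle 20% HP-β-CD at pH 4. Brain level measured in ng/g alongside plasma in ng/mL; geometric mean of at least two runs ± SEM.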

[8] = Plasma concentration in Sprague-Dawley rat at 10 mg/kg, sc after 4 hrs; assay type: ADME, organism-based; design: dose 10 mg/kg, route subcutaneous; outline: as §2
[9] = Ratio of drug level in brain to plasma of Sprague-Dawley rat at 10 mg/kg, sc after 1 hr; assay type: ADME, organism-based; design: dose 10 mg/kg, route subcutaneous; settings: read-out: BPR; outline: as §2
[10] = Metabolic stability of human liver microsomes assessed as compound metabolized at 5 uM after 15 mins; assay type: ADME, Microsome; settings: read-out: Drug metabolism
Outline: (§4)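 Test compound at 5 μM incubated 15 min with rat or human liver microsomes; read-out is percent of compound metabolized.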

[11] = Drug uptake in Sprague-Dawley rat brain at 10 mg/kg, sc after 2 hrs; assay type: ADME, organism-based; design: dose 10 mg/kg, route subcutaneous; settings: read-out: Drug uptake; outline: as §3
[12] = Oral bioavailability in Sprague-Dawley rat at 10 mg/kg; assay type: ADME, organism-based; settings: in vivo
Outline: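 Male Sprague-Dawley rats given 10 mg/kg orally and/or 1.25 mg/kg intravenously; compound formulated in 20% HP-β-CD at pH 4. Cmax, tmax, AUC0−inf, t1/2, clearance and oral bioavailability F derived from plasma levels; geometric mean of at least two runs ± SEM.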

[13] = AUC (0 to infinity) in Sprague-Dawley rat at 10 mg/kg, po and 2.5 mg/kg, iv; assay type: ADME, organism-based; settings: plasma
Outline: (§5)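 Rat PK: compounds formulated in 20% HP-β-CD at pH 4 and given orally and intravenously. Values are geometric means of at least two runs ± SEM.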

[14] = Plasma concentration in Sprague-Dawley rat at 10 mg/kg, sc after 2 hrs; assay type: ADME, organism-based; design: dose 10 mg/kg, route subcutaneous; outline: as §2
[15] = target: T2, Metabotropic glutamate receptor 7 (Homo sapiens, UniProt Q14831); assay: Antagonist activity at human mGlu 7 expressed in HEK293 cells at 10 uM by Ca+2 assay; assay type: functional, cell-based; outline: as §1
[16] = target: Metabotropic glutamate receptor 1 (Homo sapiens) (UniProt Q13255); assay: Agonist activity at human mGlu 1 expressed in HEK293 cells at 10 uM by Ca+2 assay; assay type: functional, cell-based; outline: as §1
[17] = target: Metabotropic glutamate receptor 5 (Homo sapiens) (UniProt P41594); assay: Agonist activity at human mGlu 5 expressed in HEK293 cells at 10 uM by Ca+2 assay; assay type: functional, cell-based; outline: as §1
[18] = target: Metabotropic glutamate receptor 6 (Rattus norvegicus) (UniProt P35349); assay: Agonist activity at rat mGlu 6 expressed in CHO cells assessed as [35S]GTPgammaS binding by liquid scintillation counting; assay type: functional, cell-based
Outline: (§6)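 [35S]GTPγS functional assays on human mGlu4 or rat mGlu6 receptors expressed in L929 or CHO cells; agonist and antagonist modes tested at 10 μM.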

[19] = target: Metabotropic glutamate receptor 4 (Homo sapiens) (UniProt Q14833); assay: Antagonist activity at human mGlu 4 expressed in L929 cells assessed inhibition of [35S]GTPgammaS binding by liquid scintillation counting; assay type: functional, cell-based; outline: as §6
[20] = target: Metabotropic glutamate receptor 4 (Homo sapiens) (UniProt Q14833); assay: Agonist activity at human mGlu 4 expressed in L929 cells assessed as [35S]GTPgammaS binding by liquid scintillation counting; assay type: functional, cell-based; outline: as §6
[21] = Cmax in Sprague-Dawley rat at 10 mg/kg, po and 2.5 mg/kg, iv; assay type: ADME, organism-based; settings: in vivo; outline: as §5
[22] = target: Metabotropic glutamate receptor 1 (Homo sapiens) (UniProt Q13255); assay: Antagonist activity at human mGlu 1 expressed in HEK293 cells at 10 uM by Ca+2 assay; assay type: functional, cell-based; outline: as §1
[23] = target: Metabotropic glutamate receptor 6 (Rattus norvegicus) (UniProt P35349); assay: Antagonist activity at rat mGlu 6 expressed in CHO cells assessed as inhibition of [35S]GTPgammaS binding by liquid scintillation counting; assay type: functional, cell-based; outline: as §6
[24] = Metabolic stability of Sprague-Dawley rat liver microsomes assessed as compound metabolized at 5 uM after 15 mins; assay type: ADME, Microsome; settings: read-out: Drug metabolism; outline: as §4
[25] = target: T2, Metabotropic glutamate receptor 7; assay: Agonist activity at human mGlu 7 expressed in HEK293 cells by Ca+2 assay; assay type: functional, cell-based
[26] = Half life in Sprague-Dawley rat at 10 mg/kg, po and 2.5 mg/kg, iv; assay type: ADME, organism-based; settings: in vivo; outline: as §5
[27] = Drug uptake in Sprague-Dawley rat brain at 10 mg/kg, sc after 1 hr; assay type: ADME, organism-based; design: dose 10 mg/kg, route subcutaneous; settings: read-out: Drug uptake; outline: as §3
[28] = target: Metabotropic glutamate receptor 5 (Homo sapiens) (UniProt P41594); assay: Antagonist activity at human mGlu 5 expressed in HEK293 cells at 10 uM by Ca+2 assay; assay type: functional, cell-based; outline: as §1
[29] = target: T1, Metabotropic glutamate receptor 2; assay: Agonist activity at human mGlu 2 expressed in CHO cells by PAM assay relative to glutamate; assay type: functional, cell-based
Outline: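 The assay measured [35S]GTPγS binding to membranes from CHO cells expressing human mGluR2. Cells were butyrate-stimulated (5 mM, 24 h) before membranes were prepared. Membranes were preincubated for 30 min at 30 °C in HEPES pH 7.4 buffer (NaCl, MgCl2, 50 μM GDP) with compound (0.3 nM–50 μM, 11 concentrations) plus EC25 glutamate. [35S]GTPγS (0.1 nM final) was then added for 30 min at 30 °C. Bound label was collected by filtration and counted. Runs were done at least in triplicate with duplicate points, and a four-parameter logistic fit gave the values.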

[30] = target: Metabotropic glutamate receptor 8 (Homo sapiens) (UniProt O00222); assay: Agonist activity at human mGlu 8 expressed in HEK293 cells at 10 uM by Ca+2 assay; assay type: functional, cell-based; outline: as §1
[31] = Ratio of drug level in brain to plasma of Sprague-Dawley rat at 10 mg/kg, sc after 4 hrs; assay type: ADME, organism-based; design: dose 10 mg/kg, route subcutaneous; settings: brain and plasma, read-out: BPR; outline: as §2
[32] = Clearance in Sprague-Dawley rat at 10 mg/kg, po and 2.5 mg/kg, iv; assay type: ADME, organism-based; settings: in vivo
[33] = Tmax in Sprague-Dawley rat at 10 mg/kg, po and 2.5 mg/kg, iv; assay type: ADME, organism-based; settings: in vivo; outline: as §5

Chain of Metabotropic glutamate receptor 8 (Homo sapiens) (O00222 whole entry): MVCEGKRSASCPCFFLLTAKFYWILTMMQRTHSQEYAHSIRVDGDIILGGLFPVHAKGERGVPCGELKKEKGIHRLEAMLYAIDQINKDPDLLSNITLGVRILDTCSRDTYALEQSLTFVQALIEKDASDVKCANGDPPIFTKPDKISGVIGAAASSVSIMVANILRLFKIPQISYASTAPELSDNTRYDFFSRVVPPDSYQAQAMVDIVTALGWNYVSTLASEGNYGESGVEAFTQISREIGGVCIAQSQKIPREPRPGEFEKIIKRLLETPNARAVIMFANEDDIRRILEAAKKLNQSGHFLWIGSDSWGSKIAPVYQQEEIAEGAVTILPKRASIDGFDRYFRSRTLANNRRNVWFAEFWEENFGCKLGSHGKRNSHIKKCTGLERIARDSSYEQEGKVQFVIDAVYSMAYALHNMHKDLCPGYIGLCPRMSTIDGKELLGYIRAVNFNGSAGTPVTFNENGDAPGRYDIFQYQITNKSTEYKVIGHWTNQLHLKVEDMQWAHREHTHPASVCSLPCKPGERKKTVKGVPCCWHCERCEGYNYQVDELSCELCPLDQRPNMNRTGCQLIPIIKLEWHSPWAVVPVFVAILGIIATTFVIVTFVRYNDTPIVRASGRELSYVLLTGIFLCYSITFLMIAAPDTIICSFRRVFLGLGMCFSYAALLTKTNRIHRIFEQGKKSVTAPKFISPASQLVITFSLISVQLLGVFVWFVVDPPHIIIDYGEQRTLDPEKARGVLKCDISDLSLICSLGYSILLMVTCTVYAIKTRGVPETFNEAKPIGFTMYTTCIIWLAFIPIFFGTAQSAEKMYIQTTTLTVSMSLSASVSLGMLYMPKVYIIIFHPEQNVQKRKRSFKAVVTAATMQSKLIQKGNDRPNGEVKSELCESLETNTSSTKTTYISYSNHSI
Chain of Metabotropic glutamate receptor 3 (Homo sapiens) (Q14832 23-879 limits assumed): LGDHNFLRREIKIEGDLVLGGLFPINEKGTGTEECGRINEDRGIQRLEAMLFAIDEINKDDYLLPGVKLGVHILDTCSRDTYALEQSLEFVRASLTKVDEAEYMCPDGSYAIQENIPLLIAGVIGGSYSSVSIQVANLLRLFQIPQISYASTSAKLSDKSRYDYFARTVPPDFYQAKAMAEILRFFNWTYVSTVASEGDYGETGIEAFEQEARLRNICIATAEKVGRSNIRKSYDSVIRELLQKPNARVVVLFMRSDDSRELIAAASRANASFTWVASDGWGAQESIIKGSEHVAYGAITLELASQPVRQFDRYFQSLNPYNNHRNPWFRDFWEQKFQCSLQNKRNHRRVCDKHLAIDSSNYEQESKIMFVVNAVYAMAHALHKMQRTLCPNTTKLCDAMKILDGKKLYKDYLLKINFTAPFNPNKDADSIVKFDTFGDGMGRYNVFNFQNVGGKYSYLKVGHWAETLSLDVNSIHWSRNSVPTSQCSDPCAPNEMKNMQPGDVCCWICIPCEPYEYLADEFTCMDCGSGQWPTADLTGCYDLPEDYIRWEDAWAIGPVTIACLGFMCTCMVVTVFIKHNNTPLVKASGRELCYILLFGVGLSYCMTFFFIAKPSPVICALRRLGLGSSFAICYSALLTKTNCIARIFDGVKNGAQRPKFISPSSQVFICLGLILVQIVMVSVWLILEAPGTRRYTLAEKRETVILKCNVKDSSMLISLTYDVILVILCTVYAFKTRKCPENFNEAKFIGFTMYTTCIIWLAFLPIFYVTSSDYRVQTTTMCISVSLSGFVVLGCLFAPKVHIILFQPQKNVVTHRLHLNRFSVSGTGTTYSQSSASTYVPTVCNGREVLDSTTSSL
Chain of Metabotropic glutamate receptor 6 (Rattus norvegicus) (P35349 whole entry): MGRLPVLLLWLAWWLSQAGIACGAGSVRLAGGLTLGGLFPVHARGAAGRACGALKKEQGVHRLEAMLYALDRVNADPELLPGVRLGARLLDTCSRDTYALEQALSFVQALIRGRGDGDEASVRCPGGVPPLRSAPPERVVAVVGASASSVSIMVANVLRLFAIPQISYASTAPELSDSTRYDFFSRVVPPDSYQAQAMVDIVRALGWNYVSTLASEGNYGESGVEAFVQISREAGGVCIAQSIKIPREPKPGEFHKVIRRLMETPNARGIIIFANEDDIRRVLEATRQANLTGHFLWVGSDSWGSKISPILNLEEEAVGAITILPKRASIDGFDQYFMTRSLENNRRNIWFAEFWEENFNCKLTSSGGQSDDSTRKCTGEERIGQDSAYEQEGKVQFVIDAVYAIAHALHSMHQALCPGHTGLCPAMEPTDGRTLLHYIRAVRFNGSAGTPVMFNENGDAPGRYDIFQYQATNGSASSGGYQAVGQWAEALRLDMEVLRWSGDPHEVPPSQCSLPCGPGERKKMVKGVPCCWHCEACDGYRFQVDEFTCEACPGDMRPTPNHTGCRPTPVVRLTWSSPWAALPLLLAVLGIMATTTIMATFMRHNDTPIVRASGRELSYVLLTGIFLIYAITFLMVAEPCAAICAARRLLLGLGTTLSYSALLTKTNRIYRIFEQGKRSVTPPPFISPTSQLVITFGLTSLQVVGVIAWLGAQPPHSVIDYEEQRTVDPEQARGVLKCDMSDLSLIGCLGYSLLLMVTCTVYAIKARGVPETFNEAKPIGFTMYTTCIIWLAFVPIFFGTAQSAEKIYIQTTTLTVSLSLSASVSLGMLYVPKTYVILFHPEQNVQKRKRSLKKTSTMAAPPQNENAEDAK
T2 sequence (Q14831 whole entry): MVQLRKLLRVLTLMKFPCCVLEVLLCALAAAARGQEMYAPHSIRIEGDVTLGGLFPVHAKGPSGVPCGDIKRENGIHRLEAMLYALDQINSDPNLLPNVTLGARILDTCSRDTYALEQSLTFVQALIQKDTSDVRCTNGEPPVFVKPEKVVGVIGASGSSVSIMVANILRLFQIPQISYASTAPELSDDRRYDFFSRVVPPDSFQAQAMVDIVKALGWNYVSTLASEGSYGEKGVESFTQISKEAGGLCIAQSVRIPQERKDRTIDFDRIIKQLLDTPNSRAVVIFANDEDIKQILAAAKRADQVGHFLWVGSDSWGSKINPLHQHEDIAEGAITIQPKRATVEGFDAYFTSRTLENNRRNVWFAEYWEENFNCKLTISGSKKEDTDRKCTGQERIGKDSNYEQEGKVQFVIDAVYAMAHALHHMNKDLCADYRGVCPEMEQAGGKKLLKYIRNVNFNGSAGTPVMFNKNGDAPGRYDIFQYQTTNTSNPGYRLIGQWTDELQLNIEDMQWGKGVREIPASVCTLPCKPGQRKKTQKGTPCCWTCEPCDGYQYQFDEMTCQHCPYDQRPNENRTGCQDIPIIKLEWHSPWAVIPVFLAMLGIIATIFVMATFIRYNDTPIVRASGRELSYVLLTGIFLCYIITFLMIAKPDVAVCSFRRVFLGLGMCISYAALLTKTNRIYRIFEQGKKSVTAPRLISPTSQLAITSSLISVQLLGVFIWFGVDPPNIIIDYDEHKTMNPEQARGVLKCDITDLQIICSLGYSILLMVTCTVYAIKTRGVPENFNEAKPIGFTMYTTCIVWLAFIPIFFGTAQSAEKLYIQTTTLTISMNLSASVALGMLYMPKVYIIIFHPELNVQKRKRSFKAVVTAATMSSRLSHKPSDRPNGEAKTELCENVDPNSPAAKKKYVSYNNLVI
Chain of Metabotropic glutamate receptor 4 (Homo sapiens) (Q14833 whole entry): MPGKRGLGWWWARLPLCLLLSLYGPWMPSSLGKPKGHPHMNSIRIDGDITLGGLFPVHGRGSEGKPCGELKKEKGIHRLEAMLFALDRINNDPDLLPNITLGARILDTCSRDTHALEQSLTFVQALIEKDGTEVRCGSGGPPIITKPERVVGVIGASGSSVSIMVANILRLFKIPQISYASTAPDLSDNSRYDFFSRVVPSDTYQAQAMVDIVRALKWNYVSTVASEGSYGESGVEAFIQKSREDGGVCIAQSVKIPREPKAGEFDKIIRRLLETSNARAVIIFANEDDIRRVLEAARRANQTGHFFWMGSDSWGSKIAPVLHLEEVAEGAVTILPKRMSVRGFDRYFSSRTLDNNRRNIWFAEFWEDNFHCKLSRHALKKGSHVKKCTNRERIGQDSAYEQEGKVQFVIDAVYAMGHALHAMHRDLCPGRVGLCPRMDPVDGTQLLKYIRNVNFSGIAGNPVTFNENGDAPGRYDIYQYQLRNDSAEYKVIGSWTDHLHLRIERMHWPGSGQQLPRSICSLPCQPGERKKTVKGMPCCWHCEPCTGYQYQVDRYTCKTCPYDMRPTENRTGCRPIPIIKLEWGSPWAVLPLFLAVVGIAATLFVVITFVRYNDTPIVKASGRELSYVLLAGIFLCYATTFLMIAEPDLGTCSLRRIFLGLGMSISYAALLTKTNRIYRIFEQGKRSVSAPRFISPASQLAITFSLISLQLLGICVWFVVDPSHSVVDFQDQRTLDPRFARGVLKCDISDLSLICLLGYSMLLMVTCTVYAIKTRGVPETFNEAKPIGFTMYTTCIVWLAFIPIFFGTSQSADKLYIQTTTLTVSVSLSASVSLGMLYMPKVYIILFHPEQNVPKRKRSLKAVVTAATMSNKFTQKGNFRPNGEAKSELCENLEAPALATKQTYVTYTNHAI

Activity [1]: inactive
concentration at 1 h [2]: 3810 ng/mL
Kp at 2 h [3]: 0.3
Activity [4]: inactive
Activity [5]: inactive
EC50 [6]: 160 nM
concentration at 4 h [7]: 843 ng/g
concentration at 4 h [8]: 1950 ng/mL
Kp at 1 h [9]: 0.2
metabolised at 0.25 h, 5 µM [10]: 14%
concentration at 2 h [11]: 1040 ng/g
bioavailability [12]: 100%
AUC(0-inf) [13]: 10600 ng·h/mL
concentration at 2 h [14]: 3730 ng/mL
Activity [15]: inactive
Activity [16]: inactive
Activity [17]: inactive
Activity [18]: inactive
Activity [19]: inactive
Activity [20]: inactive
Cmax [21]: 1140 ng/mL
Activity [22]: inactive
Activity [23]: inactive
metabolised at 0.25 h, 5 µM [24]: 8%
EC50 [25]: 5.2 µM
half-life [26]: 258 min
concentration at 1 h [27]: 932 ng/g
Activity [28]: inactive
Emax [29]: 244%
Activity [30]: inactive
Kp at 4 h [31]: 0.4
clearance [32]: 15 mL/min/kg
Tmax [33]: 3.3 h
Structure (SMILES): O[C@H]1CC[C@H](n2ccc3cc(-c4ccn5c(CC(F)(F)F)cnc5c4Cl)ccc32)CC1
